This passage reports inhibition, IC50 and GI50 results from ChEMBL document CHEMBL1154286, “The discovery and optimisation of pyrido[2,3-d]pyrimidine-2,4-diamines as potent and selective inhibitors of mTOR kinase” (Bioorg Med Chem Lett, 2009).

For orientation: inhibition means the percentage by which the read-out fell short of the control. By pIC50 is commonly meant the IC50 on a negative log10 scale, so that one unit is a factor of ten. Read a low pIC50 as a high IC50. What is called GI50 is the concentration that inhibits growth by half. High values mean less potent growth inhibition, low ones more potent growth inhibition.

pIC50: −log10 of the molar value.

Assay [1] deals with Serine/threonine-protein kinase mTOR (Homo sapiens) (UniProt P42345). Kind of assay: Inhibition of mTOR in human HeLa cells using 4E-BP1 substrate at 10 uM by ELISA. The format is cell-based.
The nature of assay [2]: Inhibition of mTOR in human HeLa cells using 4E-BP1 substrate by ELISA. It counts as cell-based. The procedure, abridged: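 Full-length mTOR immunoprecipitated from HeLa cytoplasmic extract; recombinant 4E-BP1 protein as substrate; ATP at 50 µM; phosphorylated product detected by ELISA. Values are the mean of at least 3 determinations, with variability around the mean <50%.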
Background: An ELISA detects its analyte on a solid surface through an enzyme-linked reagent.

In assay [3] the target is Serine/threonine-protein kinase ATR (Homo sapiens, UniProt Q13535). As to the kind of experiment: Inhibition of ATR.
Assay [4] has as its target DNA-dependent protein kinase catalytic subunit (Homo sapiens, UniProt P78527). As to the kind of experiment: Inhibition of DNA-PK.
The subject of a further assay is T47D. As to the kind of experiment: Antiproliferative activity against human T47D cells after 120 hrs by SRB assay. It counts as functional. (In general: Sulforhodamine B stains cellular protein and so reports cell mass.)

Chain of Serine/threonine-protein kinase ATR (Q13535 whole entry): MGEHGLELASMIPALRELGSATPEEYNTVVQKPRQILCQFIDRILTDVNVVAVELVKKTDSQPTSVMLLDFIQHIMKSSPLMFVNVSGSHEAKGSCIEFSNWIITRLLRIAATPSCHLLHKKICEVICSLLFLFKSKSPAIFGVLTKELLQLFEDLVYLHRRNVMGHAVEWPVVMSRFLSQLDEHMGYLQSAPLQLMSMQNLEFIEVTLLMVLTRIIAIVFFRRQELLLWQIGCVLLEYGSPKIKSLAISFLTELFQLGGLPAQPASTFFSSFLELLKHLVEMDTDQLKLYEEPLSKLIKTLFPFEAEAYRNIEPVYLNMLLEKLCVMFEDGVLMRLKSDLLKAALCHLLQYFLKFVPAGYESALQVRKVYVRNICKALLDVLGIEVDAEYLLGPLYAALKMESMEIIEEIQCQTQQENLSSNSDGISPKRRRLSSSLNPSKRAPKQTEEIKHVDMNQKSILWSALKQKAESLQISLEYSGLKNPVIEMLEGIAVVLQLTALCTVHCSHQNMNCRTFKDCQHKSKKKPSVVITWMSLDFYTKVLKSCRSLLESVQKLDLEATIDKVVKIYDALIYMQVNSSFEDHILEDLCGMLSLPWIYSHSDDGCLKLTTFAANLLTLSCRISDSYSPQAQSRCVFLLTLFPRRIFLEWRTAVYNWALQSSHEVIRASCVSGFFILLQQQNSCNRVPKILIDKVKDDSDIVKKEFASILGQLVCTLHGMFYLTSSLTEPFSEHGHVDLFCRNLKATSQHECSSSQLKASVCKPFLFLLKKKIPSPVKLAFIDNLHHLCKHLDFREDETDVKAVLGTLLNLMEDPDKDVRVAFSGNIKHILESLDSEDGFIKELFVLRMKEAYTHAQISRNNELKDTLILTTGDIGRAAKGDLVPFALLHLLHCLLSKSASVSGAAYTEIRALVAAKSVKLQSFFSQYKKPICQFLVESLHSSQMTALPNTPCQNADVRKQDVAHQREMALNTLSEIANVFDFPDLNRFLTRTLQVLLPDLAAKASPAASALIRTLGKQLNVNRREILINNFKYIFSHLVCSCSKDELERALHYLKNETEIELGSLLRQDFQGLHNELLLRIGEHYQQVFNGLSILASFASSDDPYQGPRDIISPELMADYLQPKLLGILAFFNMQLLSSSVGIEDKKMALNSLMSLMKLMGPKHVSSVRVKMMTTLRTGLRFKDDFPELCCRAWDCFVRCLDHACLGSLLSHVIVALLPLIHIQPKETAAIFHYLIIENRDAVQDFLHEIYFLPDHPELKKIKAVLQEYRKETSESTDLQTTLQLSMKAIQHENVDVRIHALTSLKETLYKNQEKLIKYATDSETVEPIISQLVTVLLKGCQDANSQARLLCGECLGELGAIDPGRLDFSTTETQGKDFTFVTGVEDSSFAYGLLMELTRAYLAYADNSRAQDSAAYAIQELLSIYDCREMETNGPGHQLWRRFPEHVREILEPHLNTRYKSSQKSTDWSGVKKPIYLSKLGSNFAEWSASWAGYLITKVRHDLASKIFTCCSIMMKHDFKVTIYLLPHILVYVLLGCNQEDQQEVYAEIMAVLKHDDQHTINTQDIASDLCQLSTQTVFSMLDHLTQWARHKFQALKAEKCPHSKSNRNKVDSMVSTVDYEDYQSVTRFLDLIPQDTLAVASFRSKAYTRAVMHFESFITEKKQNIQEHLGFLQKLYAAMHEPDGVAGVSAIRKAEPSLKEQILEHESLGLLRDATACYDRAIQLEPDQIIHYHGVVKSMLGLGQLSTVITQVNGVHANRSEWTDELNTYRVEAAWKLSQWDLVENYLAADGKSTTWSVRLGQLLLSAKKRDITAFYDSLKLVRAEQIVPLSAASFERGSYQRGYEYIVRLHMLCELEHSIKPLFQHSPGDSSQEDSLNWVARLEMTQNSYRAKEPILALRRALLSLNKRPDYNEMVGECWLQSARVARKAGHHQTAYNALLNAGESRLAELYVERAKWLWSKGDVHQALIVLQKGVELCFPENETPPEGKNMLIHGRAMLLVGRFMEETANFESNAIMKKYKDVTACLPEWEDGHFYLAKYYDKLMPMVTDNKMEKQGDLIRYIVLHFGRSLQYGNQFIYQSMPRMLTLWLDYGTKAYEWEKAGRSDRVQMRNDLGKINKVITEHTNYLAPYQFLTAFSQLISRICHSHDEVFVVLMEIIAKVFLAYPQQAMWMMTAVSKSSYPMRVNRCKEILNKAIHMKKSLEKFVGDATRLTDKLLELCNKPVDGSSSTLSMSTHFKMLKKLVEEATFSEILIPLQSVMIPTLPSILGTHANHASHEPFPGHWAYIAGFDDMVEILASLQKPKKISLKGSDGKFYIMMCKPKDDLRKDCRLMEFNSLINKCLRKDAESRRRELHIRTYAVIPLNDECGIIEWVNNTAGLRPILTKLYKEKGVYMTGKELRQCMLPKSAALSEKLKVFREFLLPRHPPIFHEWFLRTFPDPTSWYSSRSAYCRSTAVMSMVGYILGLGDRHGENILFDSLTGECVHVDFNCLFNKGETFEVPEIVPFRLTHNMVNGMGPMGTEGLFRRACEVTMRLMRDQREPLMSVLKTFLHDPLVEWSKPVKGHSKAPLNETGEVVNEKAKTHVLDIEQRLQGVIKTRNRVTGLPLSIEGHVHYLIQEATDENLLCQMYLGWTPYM

In assay [1], `CC1CCCCN1c1nc(N2CCOCC2)c2ccccc2n1` (stereo not drawn) came in with an inhibition of less than 30%.

Take `COc1cccc(-c2ccc3c(N4CCOCC4)nc(N4C[C@@H](C)O[C@@H](C)C4)nc3n2)c1`: in assay [2], the pIC50 is 6.31.

With `C[C@@H]1CN(c2nc(N3CCOCC3)c3ccc(Nc4ccccc4)nc3n2)C[C@H](C)O1`, in assay [2], the pIC50 was 6.92.

In turn, `C[C@@H]1CN(c2nc(N3CCOCC3)c3ccc(-c4ccccc4)nc3n2)C[C@H](C)O1` had a negative logarithm of the IC50 (pIC50) in assay [2] of 7.21.

Compound `C[C@H]1CCCCN1c1nc(N2CCOCC2)c2cccnc2n1` gave a pIC50 in assay [2] of 6.16.

The compound `c1cnc2nc(N3CCOCC3)nc(N3CCOCC3)c2c1` came in with an inhibition in assay [1] of less than 30%.

Take `C[C@@H]1CN(c2nc(N3CCOCC3)c3cccnc3n2)C[C@H](C)O1`: in assay [2], the pIC50 was 5.89.

`CC1CCCN(c2nc(N3CCOCC3)c3cccnc3n2)C1` (stereo not drawn) showed a pIC50 in assay [2] of 5.52.

`C[C@H]1CCCCN1c1nc(N2CCCOCC2)c2cccnc2n1`: the negative-log IC50 (pIC50) in assay [2] was 5.32.

`C[C@@H]1CN(c2nc(N3CCOCC3)c3ccc(-c4cccc(CO)c4)nc3n2)C[C@H](C)O1` had a pIC50 in assay [2] of 7.03.

For `C[C@H]1COCCN1c1nc(N2CCOCC2)c2cccnc2n1`, in assay [2], the negative logarithm of the IC50 (pIC50) is 5.74.

`COc1ccc(-c2ccc3c(N4CCOCC4)nc(N4C[C@@H](C)O[C@@H](C)C4)nc3n2)cc1CO` [Ku-0063794]: the pIC50 in assay [2] was 7.80; in assay [3], less than 5.00; in assay [4], less than 5.00. Besides, the GI50 in the assay on T47D amounted to 350 nM.

`C[C@@H]1CCCCN1c1nc(N2CCOCC2)c2cccnc2n1` showed a pIC50 in assay [2] of 5.92.

Regarding `C[C@H]1CCCCN1c1nc(N2CCCCC2)c2cccnc2n1`, in assay [1], the inhibition was less than 30%.

`CC1CCCCN1c1nc(N2CCOCC2)c2ncccc2n1` (stereo not drawn) came in with an inhibition in assay [1] of less than 30%.

Take `C[C@@H]1CN(c2nc(N3CCOCC3)c3ccc(-c4ccoc4)nc3n2)C[C@H](C)O1`: in assay [2], the pIC50 is 6.92.

Consider `C[C@@H]1CN(c2nc(N3CCOCC3)c3ccc(-c4ccc(O)cc4)nc3n2)C[C@H](C)O1`, for which the pIC50 in assay [2] was 7.41.

As to `C[C@@H]1CN(c2nc(N3CCOCC3)c3ccc(-c4ccsc4)nc3n2)C[C@H](C)O1`, in assay [2], the negative-log IC50 (pIC50) was 7.48.

As to `CC1CCCCN1c1nc(N2CCOCC2)c2ccncc2n1` (stereo not drawn), the inhibition in assay [1] is less than 30%.

Take `COc1ccc(-c2ccc3c(N4CCOCC4)nc(N4C[C@@H](C)O[C@@H](C)C4)nc3n2)cc1`: in assay [2], the negative-log IC50 (pIC50) is 7.35.

In assay [2], `C[C@@H]1CN(c2nc(N3CCOCC3)c3ccc(Nc4ccncc4)nc3n2)C[C@H](C)O1` had a negative-log IC50 (pIC50) of 7.06.

As for `C[C@@H]1CN(c2nc(N3CCOCC3)c3ccc(-c4ccncc4)nc3n2)C[C@H](C)O1`, the negative logarithm of the IC50 (pIC50) in assay [2] is 6.66.

As for `CC1CCCCN1c1nc(N2CCOCC2)c2cccnc2n1` (racemic), the negative logarithm of the IC50 (pIC50) in assay [2] is 6.00.

In turn, `C[C@@H]1CN(c2nc(N3CCOCC3)c3ccc(-c4ccc(O)c(CO)c4)nc3n2)C[C@H](C)O1` gave a pIC50 in assay [2] of 7.43.

Consider `C[C@@H]1CN(c2nc(N3CCOCC3)c3ccc(-c4cccc(O)c4)nc3n2)C[C@H](C)O1`, for which the pIC50 in assay [2] was 7.28.
